Data taken from ChEMBL document CHEMBL1649506, “Novel antiviral agent DTriP-22 targets RNA-dependent RNA polymerase of enterovirus 71” (Antimicrob Agents Chemother, 2009).
Activity calls are given as the source filed them. The rule behind the calls is not given here.

How the values were obtained:
Echovirus E9 = experiment: Antiviral activity against Echovirus 9 infected in human RD cells assessed as protection against virus-induced cytopathogenicity; format: functional, organism-based; settings: Enterovirus B
Method in brief: (§1)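 CPE neutralization test: cells seeded at 3 × 10^4/well and grown 24 h at 37°C, infected at MOI 0.005 PFU/cell. After adsorption, medium with 2% FBS and compound (twofold dilutions from 25 μM) or 0.5% DMSO added. Incubated 64 h at 35°C, then formaldehyde-fixed and crystal violet-stained, read at OD570. Triplicate, repeated at least twice. EC50 interpolated between bracketing dilutions.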

Enterovirus A71 [1] = experiment: Antiviral activity against 1 MOI EV71 infected in human RD cells assessed as viral progeny production at 1 uM treated 4 hrs postadsorption measured after 16 hrs; format: functional
Enterovirus A71 [2] = experiment: Antiviral activity against 1 MOI EV71 infected in human RD cells assessed as inhibition of viral RNA production at 2 uM after 6 to 14 hrs by real-time RT-PCR analysis; format: functional; settings: Enterovirus A
Method in brief: (§2)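 RD cells infected with EV71 at MOI 1 PFU/cell for 1 h at room temperature, washed, then kept in medium with 2 μM compound at 35°C. Intracellular RNA extracted at intervals p.i. Viral RNA quantified by TaqMan real-time RT-PCR, or by slot blot with DIG-labelled genome- and antigenome-specific RNA probes. Compared with DMSO at each time point.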

Enterovirus A71 [3] = experiment: Antiviral activity EV71 2231 infected in human RD cells assessed as protection against virus-induced cytopathogenicity; format: functional, organism-based; settings: Enterovirus A, 2231, RD; method in brief: as §1
Human alphaherpesvirus 2 = experiment: Antiviral activity against HSV2 infected in human RD cells assessed as protection against virus-induced cytopathogenicity; format: functional, organism-based; settings: Human alphaherpesvirus 2, RD
Influenza B virus = experiment: Antiviral activity against influenza B virus infected in human RD cells assessed as protection against virus-induced cytopathogenicity; format: functional, organism-based; method in brief: as §1
Enterovirus A71 [4] = experiment: Antiviral activity against 1 MOI EV71 infected in human RD cells assessed as inhibition of viral plaque formation 16 hrs by plaque formation assay; format: functional, organism-based; settings: Enterovirus A
Method in brief: (§3)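 Virus yield assay: RD cells (6 × 10^5/well) infected with EV71 TW/2231/98 at the stated MOI for 1 h at room temperature, washed twice, then kept in 2% FBS medium with compound (0–2.5 μM) at 35°C. At 16 h p.i., supernatant and debris pooled and titrated by plaque assay in RD cells (0.3% agarose overlay, 4 days at 35°C, crystal violet, PFU/ml).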

Enterovirus A71 [5] = experiment: Antiviral activity against EV71 harboring 3D […] R163K mutant gene infected in human RD cells assessed as inhibition of viral plaque formation 16 hrs by plaque formation assay; format: functional, organism-based; settings: Enterovirus A
Coxsackievirus B3 = experiment: Antiviral activity against Coxsackievirus B3 infected in human RD cells assessed as protection against virus-induced cytopathogenicity; format: functional, organism-based; settings: Enterovirus B; method in brief: as §1
Coxsackievirus B2 = experiment: Antiviral activity against Coxsackievirus B2 infected in human RD cells assessed as protection against virus-induced cytopathogenicity; format: functional, organism-based; settings: Enterovirus B; method in brief: as §1
Enterovirus A71 [6] = experiment: Antiviral activity against 1 MOI EV71 infected in human RD cells assessed as inhibition of viral progeny production at 1 uM treated 2 hrs postinfection measured after 16 hrs; format: functional; settings: Enterovirus A
Human alphaherpesvirus 1 = experiment: Antiviral activity against HSV1 infected in human RD cells assessed as protection against virus-induced cytopathogenicity; format: functional, organism-based; settings: Human alphaherpesvirus 1, RD
Coxsackievirus A24 = experiment: Antiviral activity against Coxsackievirus A24 infected in human RD cells assessed as protection against virus-induced cytopathogenicity; format: functional, organism-based; settings: Enterovirus C; method in brief: as §1
Enterovirus A71 [7] = experiment: Antiviral activity against 1 MOI EV71 infected in human RD cells assessed as inhibition of viral RNA production at 2 uM after 6 to 14 hrs by slot blot analysis; format: functional, organism-based; method in brief: as §2
Enterovirus A71 [8] = experiment: Antiviral activity against 0.001 MOI EV71 infected in human RD cells assessed as inhibition of viral plaque formation 16 hrs by plaque formation assay; format: functional, organism-based; settings: Enterovirus A; method in brief: as §3
[9] = Selectivity index, ratio of CC50 for human RD cells to EC50 for 1 MOI EV71 infected in human RD cells
Enterovirus A71 [10] = experiment: Antiviral activity against 1 MOI EV71 infected in human RD cells assessed as inhibition of IRES-mediated viral RNA translation at 2 uM after 6 to 14 hrs by luciferase reporter gene assay; format: functional, organism-based
rhinovirus A2 = experiment: Antiviral activity against HRV2 infected in human RD cells assessed as protection against virus-induced cytopathogenicity; format: functional, organism-based; settings: Rhinovirus A; method in brief: as §1
[11] = tested on: Polymerase 3D (Human enterovirus 71 STH/MCN/2006), B2G369 [R163K]; experiment: Inhibition of EV71 recombinant 3D polymerase R163K mutant expressed in Escherichia coli BL21 (DE3) assessed as enzyme activity at 250 to 500 uM by polymerase elongation assay; parameters: scale not given: the % may be the effect or the level left; settings: Enterovirus A71
Enterovirus A71 [12] = experiment: Antiviral activity against EV71 harboring 2C […] T256A mutant gene infected in human RD cells assessed as inhibition of viral plaque formation 16 hrs by plaque formation assay; format: functional, organism-based; settings: Enterovirus A
Enterovirus A71 [13] = experiment: Antiviral activity against 0.001 PFU/cell EV71 TW/2231/98 infected in human RD cells assessed as inhibition of viral plaque formation after 10 passages by plaque formation assay; format: functional, organism-based; settings: Enterovirus A, TW/2231/98, RD
[14] = Antiviral activity against Coxsackievirus A10 infected in human RD cells assessed as protection against virus-induced cytopathogenicity; format: functional, cell-based; settings: Enterovirus A; method in brief: as §1
Enterovirus A71 [15] = experiment: Inhibition of EV71 recombinant 3D polymerase expressed in Escherichia coli BL21 (DE3) assessed as inhibition of Vpg-pU(pU) synthesis at 250 to 500 uM by gel electrophoresis
Method in brief: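 VPg uridylylation: 1 μM recombinant EV71 3D with 2 μg synthetic VPg, 0.5 μg poly(rA)300, 10 μM UTP plus 0.04 μM [α-32P]UTP, in 50 mM HEPES pH 7.5 with 2.5 mM Mn(OAc)2 and 8% glycerol. Incubated 60 min at 33°C. Products resolved on 13.5% Tricine SDS-PAGE and detected by autoradiography.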

Coxsackievirus A9 = experiment: Antiviral activity against Coxsackievirus A9 infected in human RD cells assessed as protection against virus-induced cytopathogenicity; format: functional, organism-based; settings: Enterovirus B; method in brief: as §1
Enterovirus A71 [16] = experiment: Antiviral activity against EV71 harboring 3D […] R163K/S264L mutant gene infected in human RD cells assessed as inhibition of viral plaque formation 16 hrs by plaque formation assay; format: functional, organism-based; settings: Enterovirus A
[17] = Cytotoxicity against human RD cells after 16 hrs by MTS-based assay; format: cell-based
Coxsackievirus B4 = experiment: Antiviral activity against Coxsackievirus B4 infected in human RD cells assessed as protection against virus-induced cytopathogenicity; format: functional, organism-based; settings: Enterovirus B; method in brief: as §1
Enterovirus A71 [18] = experiment: Antiviral activity against 0.001 PFU/cell EV71 TW/2231/98 infected in human RD cells assessed as inhibition of viral plaque formation after 5 passages by plaque formation assay; format: functional, organism-based; settings: Enterovirus A, TW/2231/98, RD
Coxsackievirus A16 = experiment: Antiviral activity against Coxsackievirus A16 infected in human RD cells assessed as protection against virus-induced cytopathogenicity; format: functional, cell-based; settings: Enterovirus A; method in brief: as §1
Enterovirus A71 [19] = experiment: Antiviral activity against EV71 infected in human RD cells assessed as inhibition of viral plaque formation 16 hrs by plaque formation assay; format: functional, organism-based; settings: Enterovirus A
Enterovirus A71 [20] = experiment: Antiviral activity against 0.001 PFU/cell EV71 infected in human RD cells assessed as inhibition of viral plaque formation at 0.1 uM after 16 hrs by plaque formation assay; format: functional; parameters: scale not given: the % may be the effect or the level left; method in brief: as §3
Enterovirus A71 [21] = experiment: Antiviral activity against 0.001 PFU/cell EV71 TW/2231/98 infected in human RD cells assessed as inhibition of viral plaque formation after 16 hrs by plaque formation assay; format: functional, organism-based; settings: Enterovirus A, TW/2231/98, RD; method in brief: as §3
Enterovirus A71 [22] = experiment: Antiviral activity EV71 1743 infected in human RD cells assessed as protection against virus-induced cytopathogenicity; format: functional, organism-based; settings: Enterovirus A, 1743, RD; method in brief: as §1
Coxsackievirus B6 = experiment: Antiviral activity against Coxsackievirus B6 infected in human RD cells assessed as protection against virus-induced cytopathogenicity; format: functional, organism-based; settings: Enterovirus B; method in brief: as §1
Coxsackievirus B5 = experiment: Antiviral activity against Coxsackievirus B5 infected in human RD cells assessed as protection against virus-induced cytopathogenicity; format: functional, organism-based; settings: Enterovirus B; method in brief: as §1
Enterovirus A71 [23] = experiment: Antiviral activity EV71 4643 infected in human RD cells assessed as protection against virus-induced cytopathogenicity; format: functional, organism-based; settings: Enterovirus A, 4643, RD; method in brief: as §1
Enterovirus A71 [24] = experiment: Antiviral activity against EV71 harboring VP1 […] V192M mutant gene infected in human RD cells assessed as inhibition of viral plaque formation 16 hrs by plaque formation assay; format: functional, organism-based
Enterovirus A71 [25] = experiment: Antiviral activity EV71 BrCr infected in human RD cells assessed as protection against virus-induced cytopathogenicity; format: functional, organism-based; settings: Enterovirus A; method in brief: as §1
Coxsackievirus B1 = experiment: Antiviral activity against Coxsackievirus B1 infected in human RD cells assessed as protection against virus-induced cytopathogenicity; format: functional, organism-based; settings: Enterovirus B; method in brief: as §1
Enterovirus A71 [26] = experiment: Antiviral activity against 1 MOI EV71 infected in human RD cells assessed as inhibition of viral progeny production at 1 uM treated 4 hrs postadsorption measured after 16 hrs; format: functional, organism-based
Enterovirus A71 [27] = experiment: Antiviral activity against 0.001 PFU/cell EV71 TW/2231/98 infected in human RD cells assessed as inhibition of viral plaque formation after 14 passages by plaque formation assay; format: functional, organism-based; settings: Enterovirus A, TW/2231/98, RD
Enterovirus A71 [28] = experiment: Inhibition of EV71 recombinant 3D polymerase expressed in Escherichia coli BL21 (DE3) by polymerase elongation assay
Method in brief: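 His-tagged EV71 3D polymerase made in E. coli BL21(DE3) (50 μM IPTG, 25°C, 4 h) and purified on a nickel column. Assay used 1 μM enzyme in 50 mM HEPES pH 7.5, 5 mM MgCl2, 60 μM ZnCl2, 10 mM 2-mercaptoethanol, 5 μM UTP plus [α-32P]UTP, and dT15/poly(rA)300 primer/template. Run 10 min at 30°C, stopped with EDTA, product captured on DE81 filters and counted by scintillation.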

Influenza A virus = experiment: Antiviral activity against Influenza A virus (A/WSN/1933(H1N1)) infected in human RD cells assessed as protection against virus-induced cytopathogenicity; format: functional, organism-based; method in brief: as §1

Cc1ccsc1C(c1ccccc1Br)N1CCN(c2ncnc3c2cnn3-c2ccccc2)CC1 (stereo not drawn)
EC50 (Echovirus E9): 1220 nM
Activity (Enterovirus A71 [1]): 76%
inhibition at 2 µM (Enterovirus A71 [2]): 87%
EC50 (Enterovirus A71 [3]): 980 nM
EC50 (Human alphaherpesvirus 2): > 25000 nM
EC50 (Influenza B virus): 5900 nM
EC50 (Enterovirus A71 [4]): 160 nM
EC50 (Enterovirus A71 [5]): > 25000 nM
EC50 (Coxsackievirus B3): 260 nM
EC50 (Coxsackievirus B2): 70 nM
inhibition at 1 µM (Enterovirus A71 [6]): 79%
EC50 (Human alphaherpesvirus 1): > 25000 nM
EC50 (Coxsackievirus A24): 80 nM
inhibition (Enterovirus A71 [7]): Active
EC50 (Enterovirus A71 [8]): 23 nM
Ratio CC50/EC50 [9]: 625
inhibition (Enterovirus A71 [10]): inactive
EC50 (rhinovirus A2): 1690 nM
Activity [11]: 28%
EC50 (Enterovirus A71 [12]): 279 nM
EC50 (Enterovirus A71 [13]): > 25000 nM
EC50 [14]: 1060 nM
inhibition (Enterovirus A71 [15]): inactive
EC50 (Coxsackievirus A9): 990 nM
EC50 (Enterovirus A71 [16]): > 25000 nM
CC50 at 16 h [17]: 100000 nM
EC50 (Coxsackievirus B4): 230 nM
EC50 (Enterovirus A71 [18]): 250 nM
EC50 (Coxsackievirus A16): 80 nM
EC50 (Enterovirus A71 [19]): 308 nM
Activity (Enterovirus A71 [20]): 95%
EC50 (Enterovirus A71 [21]): 740 nM
EC50 (Enterovirus A71 [22]): 440 nM
EC50 (Coxsackievirus B6): 330 nM
EC50 (Coxsackievirus B5): 130 nM
EC50 (Enterovirus A71 [23]): 130 nM
EC50 (Enterovirus A71 [24]): 240 nM
EC50 (Enterovirus A71 [25]): 150 nM
EC50 (Coxsackievirus B1): 240 nM
inhibition (Enterovirus A71 [26]): inactive
EC50 (Enterovirus A71 [27]): > 25000 nM
inhibition (Enterovirus A71 [28]): Dose-dependent effect
EC50 (Influenza A virus): 5980 nM
